Source: ChEMBL document CHEMBL5321236, “Fluoro-labelled sp2-iminoglycolipids with immunomodulatory properties” (Eur J Med Chem, 2023)
The source made the active and inactive calls. The calls are words filed in the database; no cut-off is given here.

Tests used:
A549 = test: Growth inhibition of human A549 cells measured after 48 hrs by SRB colorimetric assay; format: functional
Summary of the method: (§1)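 NCI-based protocol with sulforhodamine B read-out. Seeded 2500 (A549, HBL-100, HeLa, SW1573), 5000 (T-47D, WiDr, SW1573/P-gp) or 7000 (BJ-hTERT) cells/well. Exposed 48 h to serial decimal dilutions, 0.001–100 μM, from 40 mM DMSO stock. GI50 by NCI formulas; mean of three or more experiments ± SD.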

HBL-100 = test: Growth inhibition of human HBL-100 cells measured after 48 hrs by SRB colorimetric assay; format: functional; summary of the method: as §1
HeLa = test: Growth inhibition of human HeLa cells measured after 48 hrs by SRB colorimetric assay; format: functional; summary of the method: as §1
SW1573 [1] = test: Growth inhibition of human SW1573 cells measured after 48 hrs by SRB colorimetric assay; format: functional; summary of the method: as §1
T47D = test: Growth inhibition of human T47D cells measured after 48 hrs by SRB colorimetric assay; format: functional; summary of the method: as §1
WiDr = test: Growth inhibition of human WiDr cells measured after 48 hrs by SRB colorimetric assay; format: functional; summary of the method: as §1
BV-2 [2] = test: Cytotoxicity against mouse BV-2 cells at 10 uM measured after 24 hr by crystal violet staining based analysis; format: toxicity, cell-based; settings: bv-2, 24 h
Summary of the method: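 Bv.2 cells grown to 70% confluence, exposed 24 h in serum-free medium to 0.1, 1.0, 10 and 25 μM. Fixed with 1% glutaraldehyde, stained with 0.1% crystal violet, dye released in 10% acetic acid, absorbance 590 nm. Mean ± SEM, n ≥ 3 independent experiments.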

BV-2 [3] = test: Antiinflammatory activity in mouse BV-2 cells assessed as restoration of […] expression level at 10 uM incubated for 24 hrs with LPS stimulation by qRT-PCR analysis; format: functional, cell-based
Summary of the method: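 Bv.2 microglia stimulated with LPS 200 ng/mL with or without compound at 10 μM for 24 h. Arg1 mRNA measured by qRT-PCR, Actinb as housekeeping gene, 2^-ΔΔCT method, fold change relative to basal. n ≥ 4 independent experiments in triplicate.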

[4] = target: Mitogen-activated protein kinase 14 (Mus musculus) (UniProt P47811); test: Inhibition of LPS-stimulated p38 alpha phosphorylation in mouse BV-2 cells at 10 uM measured after 30 mins by Western blot analysis; format: cell-based
Summary of the method: (§2)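 Bv.2 cells exposed with or without LPS for 15–90 min. Protein extracts run on SDS-PAGE, blotted to PVDF, probed with anti-phospho-p38α MAPK and anti-total p38α MAPK (1:1000), ECL detection. Quantified by densitometry, mean ± SEM, n = 3.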

[5] = target: Mitogen-activated protein kinase 14 (Mus musculus) (UniProt P47811); test: Inhibition of LPS-stimulated p38 alpha phosphorylation in mouse BV-2 cells at 10 uM measured after 60 to 90 mins by Western blot analysis; format: cell-based; settings: time 60-90 min; summary of the method: as §2
BV-2 [6] = test: Protection against LPS induced inflammation in mouse BV-2 cells assessed as decrease in IL1-beta mRNA expression at 10 uM incubated for 24 hrs with LPS stimulation by qRT-PCR analysis
BV-2 [7] = test: Protection against LPS induced inflammation in mouse BV-2 cells assessed as decrease in Tnf-alpha mRNA expression at 10 uM incubated for 24 hrs with LPS stimulation by qRT-PCR analysis
SW1573 [8] = test: Growth inhibition of human SW1573 cells measured after 48 hrs in absence of verapamil by SRB colorimetric assay; format: functional
Summary of the method: as §1, with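 “read-out. Cells grown in RPMI 1640 with 5% FBS and 1 mM glutamine at 37 °C, 5% CO₂.” for “read-out.”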

SW1573 [9] = test: Growth inhibition of human SW1573 cells overexpressing P-glycoprotein measured after 48 hrs in absence of verapamil by SRB colorimetric assay; format: functional
Summary of the method: as §1, with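 “read-out. Cells grown in RPMI 1640 with 5% FBS and 1 mM glutamine at 37 °C, 5% CO₂.” for “read-out.”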

SW1573 [10] = test: Growth inhibition of human SW1573 cells measured after 48 hrs in presence of verapamil by SRB colorimetric assay; format: functional
Summary of the method: as §1, with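 “read-out. Cells grown in RPMI 1640 with 5% FBS and 1 mM glutamine at 37 °C, 5% CO₂.” for “read-out.”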

SW1573 [11] = test: Growth inhibition of human SW1573 cells overexpressing P-glycoprotein measured after 48 hrs in presence of verapamil by SRB colorimetric assay; format: functional
Summary of the method: as §1, with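 “read-out. Cells grown in RPMI 1640 with 5% FBS and 1 mM glutamine at 37 °C, 5% CO₂.” for “read-out.”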

[12] = Resistance factor, ratio of GI50 for growth inhibition of human SW1573 cells overexpressing P-glycoprotein measured after 48 hrs in absence of verapamil to GI50 for growth inhibition of human SW1573 cells measured after 48 hrs in absence of verapamil; format: functional
Summary of the method: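 Resistance factor: GI50 in P-gp-overexpressing SW1573 divided by GI50 in parental SW1573, each from 48 h SRB growth-inhibition assay without verapamil. Values are means of three or more independent experiments.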

[13] = Resistance factor, ratio of GI50 for growth inhibition of human SW1573 cells overexpressing P-glycoprotein measured after 48 hrs in presence of verapamil to GI50 for growth inhibition of human SW1573 cells measured after 48 hrs in presence of verapamil; format: functional
Summary of the method: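 SW1573 parental and P-gp-overexpressing cells given 48 h exposure to serial dilutions (0.001–100 μM) in medium containing verapamil at a final 10 μM as P-gp transport inhibitor. SRB read-out, GI50 by NCI formulas. Resistance factor taken as GI50 in SW1573/P-gp divided by GI50 in SW1573.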

Sequence of Mitogen-activated protein kinase 14 (Mus musculus) (P47811 whole entry): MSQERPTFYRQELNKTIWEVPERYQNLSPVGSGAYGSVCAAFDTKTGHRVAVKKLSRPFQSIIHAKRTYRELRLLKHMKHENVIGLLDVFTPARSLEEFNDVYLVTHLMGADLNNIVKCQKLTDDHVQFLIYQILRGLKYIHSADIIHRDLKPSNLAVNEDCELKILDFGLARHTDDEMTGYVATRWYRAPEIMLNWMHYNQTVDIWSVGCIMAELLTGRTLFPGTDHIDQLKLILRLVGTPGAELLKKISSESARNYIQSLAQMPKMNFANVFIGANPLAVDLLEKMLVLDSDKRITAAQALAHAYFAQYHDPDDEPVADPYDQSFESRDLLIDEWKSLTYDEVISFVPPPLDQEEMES

Structure (SMILES) | GI50 (A549) [µM] | GI50 (HBL-100) [µM] | GI50 (HeLa) [µM] | GI50 (SW1573 [1]) [µM] | GI50 (T47D) [µM] | GI50 (WiDr) [µM] | Activity (BV-2 [2]) | Activity (BV-2 [3]) | inhibition [4] | inhibition [5] | Activity (BV-2 [6]) | Activity (BV-2 [7]) | GI50 (SW1573 [8]) [µM] | GI50 (SW1573 [9]) [µM] | GI50 (SW1573 [10]) [µM] | GI50 (SW1573 [11]) [µM] | RatioGI50 [12] | RatioGI50 [13]
O=C1OC[C@@H]2[C@@H](O)[C@H](O)[C@@H](O)[C@@H](O)N12 | > 100 | > 100 | > 100 | > 100 | > 100 | > 100 | – | – | – | – | – | – | – | – | – | – | – | –
O=C1OC[C@@H]2[C@@H](O)[C@H](OCc3ccccc3)[C@H](F)[C@@H](O)N12 | > 100 | > 100 | > 100 | > 100 | > 100 | > 100 | – | – | – | – | – | – | – | – | – | – | – | –
CCCCCCCCCCCCS(=O)(=O)[C@@H]1[C@H](F)[C@@H](OCc2ccccc2)[C@H](O)[C@H]2COC(=O)N21 | 4.3 | 4.2 | 3.3 | 4.2 | 9.7 | 3.6 | Non-Toxic | Active | inactive | inactive | Active | Active | – | – | – | – | – | –
O=C1OC[C@@H]2[C@@H](O)[C@H](OCc3ccccc3)[C@@H](F)[C@@H](O)N12 | > 100 | > 100 | > 100 | > 100 | > 100 | > 100 | – | – | – | – | – | – | – | – | – | – | – | –
CCCCCCCCCCCCS(=O)(=O)[C@@H]1[C@@H](F)[C@@H](O)[C@H](O)[C@H]2COC(=O)N21 | 2.9 | 7.4 | 3.1 | 3.6 | 10 | 4.3 | – | – | – | – | – | – | – | – | – | – | – | –
CCCCCCCCCCCCS[C@@H]1[C@@H](F)[C@@H](OCc2ccccc2)[C@H](O)[C@H]2COC(=O)N21 | 13 | 18 | 19 | 18 | 20 | 18 | – | – | – | – | – | – | – | – | – | – | – | –
CCCCCCCCCCCCS[C@@H]1[C@H](F)[C@@H](O)[C@H](O)[C@H]2COC(=O)N21 | 17 | 22 | 19 | 22 | 21 | 21 | Non-Toxic | – | – | – | Active | Active | – | – | – | – | – | –
CCCCCCCCCCCCS[C@@H]1[C@@H](O)[C@@H](O)[C@H](O)[C@H]2COC(=O)N21 | 18 | 26 | 19 | 25 | 25 | 23 | – | – | – | – | – | – | – | – | – | – | – | –
CCCCCCCCCCCCS[C@@H]1[C@H](F)[C@@H](OCc2ccccc2)[C@H](O)[C@H]2COC(=O)N21 | 18 | 19 | 13 | 19 | 18 | 20 | – | – | – | – | – | – | – | – | – | – | – | –
CCCCCCCCCCCCS(=O)(=O)[C@@H]1[C@@H](OC)[C@@H](O)[C@H](O)[C@H]2COC(=O)N21 | 15 | 20 | 20 | 21 | 17 | 21 | – | – | – | – | – | – | – | – | – | – | – | –
O=C1OC[C@@H]2[C@@H](O)[C@H](O)[C@@H](F)[C@@H](O)N12 | > 100 | > 100 | > 100 | > 100 | > 100 | > 100 | Non-Toxic | – | – | – | Active | Active | – | – | – | – | – | –
O=c1[nH]cc(F)c(=O)[nH]1 [FLUOROURACIL] | 2.2 | 5.5 | 15 | 4.3 | 47 | 49 | – | – | – | – | – | – | – | – | – | – | – | –
O=C1OC[C@@H]2[C@@H](O)[C@H](O)[C@H](O)[C@@H](O)N12 | > 100 | > 100 | > 100 | > 100 | > 100 | > 100 | – | – | – | – | – | – | – | – | – | – | – | –
CC(=O)O[C@H]1C(=O)[C@@]2(C)[C@H]([C@H](OC(=O)c3ccccc3)[C@]3(O)C[C@H](OC(=O)[C@H](O)[C@@H](NC(=O)c4ccccc4)c4ccccc4)C(C)=C1C3(C)C)[C@]1(OC(C)=O)CO[C@@H]1C[C@@H]2O [PACLITAXEL] | – | – | – | – | – | – | – | – | – | – | – | – | 0.00053 | 0.3 | 0.00046 | 0.00031 | 564 | 0.7
CCCCCCCCCCCCS[C@@H]1[C@H](O)[C@@H](O)[C@H](O)[C@H]2COC(=O)N21 | 16 | 17 | 17 | 18 | 18 | 18 | – | – | – | – | – | – | – | – | – | – | – | –
O=C1OC[C@@H]2[C@@H](O)[C@H](O)[C@H](F)[C@@H](O)N12 | > 100 | > 100 | > 100 | > 100 | > 100 | > 100 | – | – | – | – | – | – | – | – | – | – | – | –
CCCCCCCCCCCCS(=O)(=O)[C@@H]1[C@H](O)[C@@H](OCc2ccccc2)[C@H](O)[C@H]2COC(=O)N21 | 7.1 | 15 | 9.2 | 10 | 14 | 13 | Non-Toxic | – | – | – | Active | Active | – | – | – | – | – | –
CCCCCCCCCCCCS(=O)(=O)[C@@H]1[C@@H](F)[C@@H](OCc2ccccc2)[C@H](O)[C@H]2COC(=O)N21 | 4.2 | 3.4 | 3.6 | 4.5 | 3.8 | 4.3 | – | – | – | – | – | – | – | – | – | – | – | –
